According to paper PMC8358665 (Chembiochem : a European journal of chemical biology, 2021):

Columns and labels:
Assay type in all cases: cell-based
[1] = test system: LNCaP_NED cells; experiment: Cell proliferation
Outline: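 LNCaP cells were cultured in charcoal-stripped serum (androgen- and steroid-depleted) media to induce neuroendocrine differentiation (LNCaP_NED). NED cells were then exposed to the test compound and/or the AR antagonist enzalutamide for 4 days, and cell proliferation was measured. DMSO served as the negative control.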

[2] = test system: LNCaP cells; experiment: Cell proliferation
[3] = test system: VCaP_NED; experiment: Western blotting of protein expression during NED; conditions: 10 μM, 48 hours
Outline: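 Neuroendocrine-differentiated cells were treated for 48 h with DMSO, 10 μM GSK343 (an EZH2 inhibitor) or 10 μM test compound. Parental cells treated with DMSO served as the reference. Whole-cell lysates were extracted and analysed by western blotting. Data are from n=3 biological replicates, shown with SEM, and compared by two-tailed Student's t-test.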

Compound	cell proliferation with AR antagonist [1]	cell proliferation with AR antagonist [2]	CBX2 protein expression [3]	H3K27me3 levels (global) [3]	AR protein expression ([3]; compared to DMSO)	ENO2 and N-Myc protein expression ([3]; compared to DMSO)
CNC(=O)c1ccc(N2C(=S)N(c3ccc(C#N)c(C(F)(F)F)c3)C(=O)C2(C)C)cc1F [enzalutamide]	no further decrease in proliferation	highly decreased proliferation				
CCCc1cc(C)[nH]c(=O)c1CNC(=O)c1cc(-c2ccnc(N3CCN(C)CC3)c2)cc2c1cnn2C(C)C [GSK343]			decrease in CBX2 expression	reduces H3K27me3 levels	increase AR	decrease ENO2 and N-Myc expression
